From ChEMBL document CHEMBL2046345, “Synthesis of Leubethanol derivatives and evaluation against Mycobacterium tuberculosis” (Bioorg Med Chem, 2012)
In brackets after ≈: the same amount, converted by molar mass.

Experiments:
[1] = tested on: Mycobacterium tuberculosis; assay: Antimycobacterial activity against Mycobacterium tuberculosis H37Rv ATCC 27294 by MABA method; type: functional
In short: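 M. tuberculosis H37Rv (ATCC 27294), susceptible to all five first-line drugs, in modified Microplate Alamar Blue Assay. Two-fold serial dilutions were made in Middlebrook 7H9-OADC, 100–0.78 µg/mL, with 1:50 bacterial suspension (~6×10⁶ CFU/mL, McFarland 1). Incubation 37 °C, 5% CO₂, 5–7 days, then Alamar Blue plus 10% Tween-80, 24 h. MIC = first blue well, confirmed microscopically. Ethambutol was the reference; triplicate independent experiments.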

[2] = Selectivity index, ratio of CC50 for african green monkey Vero cells to MIC for Mycobacterium tuberculosis H37Rv ATCC 27294; type: functional
In short: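 SI calculated as CC50 (Vero, MTT, 48 h) divided by MIC against H37Rv (MABA).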

[3] = Cytotoxicity against african green monkey Vero cells after 48 hrs by MTT assay; type: cell-based; conditions: chlorocebus sabaeus
In short: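 Vero cells grown in RPMI-1640 with 10% FBS, penicillin and streptomycin, 37 °C, 5% CO₂. Exposed to compound 500–0.5 µg/mL for 48 h, then MTT (4 mg/mL in PBS) for 3 h. Formazan dissolved in DMSO, absorbance read at 575 nm. CC50 = concentration inhibiting 50% viability by linear regression; rounded mean of three experiments.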

| SMILES | MIC [1] [µM] | Selectivity Index [2] | CC50 at 48 h [3] [µM] |
| --- | --- | --- | --- |
| Cc1cc(O)c2c(c1)[C@H]([C@@H](C)CCCC(C)C)CC[C@H]2C | 30.3 (≈ 8.74 µg/mL) | 6.3 | 192 |
| CCCCOc1cc(C)cc2c1[C@H](C)CC[C@H]2[C@@H](C)CCC=C(C)C | > 200 | – | – |
| CC(C)=CCC[C@H](C)[C@@H]1CC[C@@H](C)c2c(OC(=O)c3ccco3)cc(C)cc21 | > 200 | – | – |
| CC(C)=CCC[C@H](C)[C@@H]1CC[C@@H](C)c2c(OCCCCCCOc3cc(C)cc4c3[C@H](C)CC[C@H]4[C@@H](C)CCC=C(C)C)cc(C)cc21 | 190 (≈ 124 µg/mL) | – | – |
| CC[C@@H](CO)NCCN[C@@H](CC)CO [ETHAMBUTOL] | 7.5 (≈ 1.53 µg/mL) | >67 | > 500 |
| CC(C)=CCC[C@H](C)[C@@H]1CC[C@@H](C)c2c(OCCCCOc3cc(C)cc4c3[C@H](C)CC[C@H]4[C@@H](C)CCC=C(C)C)cc(C)cc21 | 200 (≈ 125 µg/mL) | – | – |
| Cc1cc(O)c2c(c1)[C@H]([C@@H](C)CCCC(C)(C)O)CC[C@H]2C | 200 (≈ 60.9 µg/mL) | – | – |
| CC(C)=CCC[C@H](C)[C@@H]1CC[C@@H](C)c2c(OCc3ccc(Cl)cc3)cc(C)cc21 | > 200 | – | – |
| CC(=O)Oc1cc(C)cc2c1[C@H](C)CC[C@H]2[C@@H](C)CCC=C(C)C [LEUBETHANYL ACETATE] | 48.7 | >22.6 | > 1100 |
| Cc1cc(O)c2c(c1)[C@H]([C@@H](C)CCC(O)C(C)(C)N)CC[C@H]2C (stereo partly specified) | 98 (≈ 31.3 µg/mL) | 1.4 | 141 |
| CCCCCCOc1cc(C)cc2c1[C@H](C)CC[C@H]2[C@@H](C)CCC=C(C)C | > 200 | – | – |
| C/C(=C\CC[C@H](C)[C@@H]1CC[C@@H](C)c2c(O)cc(C)cc21)CO | 25.8 (≈ 7.8 µg/mL) | 5.1 | 132 |
| Cc1cc(O)c2c(c1)[C@H]([C@@H](C)CCC(N=[N+]=[N-])C(C)(C)O)CC[C@H]2C (stereo partly specified) | 90 (≈ 31.1 µg/mL) | 1.4 | 127 |
| CCCCCC(=O)Oc1cc(C)cc2c1[C@H](C)CC[C@H]2[C@@H](C)CCC=C(C)C [LEUBETHANYL HEXANOATE] | > 200 | – | – |
| CC(C)=CCC[C@H](C)[C@@H]1CC[C@@H](C)c2c(OCc3ccc([N+](=O)[O-])cc3)cc(C)cc21 | > 200 | – | – |
| CC(C)=CCC[C@H](C)[C@@H]1CC[C@@H](C)c2c(O)cc(C)c(Cc3cc([N+](=O)[O-])cc([N+](=O)[O-])c3)c21 | 17.2 (≈ 8.03 µg/mL) | >45 | > 770 |
| Cc1cc(O)c2c(c1)[C@H]([C@@H](C)CCC(N)C(C)(C)O)CC[C@H]2C (stereo partly specified) | 98 (≈ 31.3 µg/mL) | 1.6 | 158 |
| Cc1cc(O)c2c(c1)[C@H]([C@@H](C)CCC(O)C(C)(C)N=[N+]=[N-])CC[C@H]2C (stereo partly specified) | 181 (≈ 62.5 µg/mL) | 1.3 | 231 |
| CC(C)=CCC[C@H](C)[C@@H]1CC[C@@H](C)c2c(OCCCCCCBr)cc(C)cc21 | > 200 | – | – |
| C/C(C=O)=C\CC[C@H](C)[C@@H]1CC[C@@H](C)c2c(O)cc(C)cc21 | 25.8 (≈ 7.75 µg/mL) | 4.5 | 116 |
| CC(C)=CCC[C@H](C)[C@@H]1CC[C@@H](C)c2c(OC(=O)c3ccc([N+](=O)[O-])cc3)cc(C)cc21 | > 200 | – | – |
| CC(C)=CCC[C@H](C)[C@@H]1CC[C@@H](C)c2c(OCc3cc([N+](=O)[O-])cc([N+](=O)[O-])c3)cc(C)cc21 | > 200 | – | – |
| CC(C)=CCC[C@H](C)[C@@H]1CC[C@@H](C)c2c(O)cc(C)cc21 [LEUBETHANOL] | 25.1 (≈ 7.19 µg/mL) | 4.9 | 123 |
| CC(C)=CCC[C@H](C)[C@@H]1CC[C@@H](C)c2c(OCCCCBr)cc(C)cc21 | > 200 | – | – |
| Cc1cc(O)c2c(c1)[C@H]([C@@H](C)CCC1OC1(C)C)CC[C@H]2C (mixture of isomers) | 103 | 6.4 | 661 |
| COc1cc(C)cc2c1[C@H](C)CC[C@H]2[C@@H](C)CCC=C(C)C [LEUBETHANOL METHYL ETHER] | > 200 | – | – |
| CC(C)=CCC[C@H](C)[C@@H]1CC[C@@H](C)c2c(OC(=O)c3ccccc3)cc(C)cc21 [LEUBETHANYL BENZOATE] | > 200 | – | – |
